Assay results published in ChEMBL document CHEMBL4177753, “Structural Modification of Natural Product Ganomycin I Leading to Discovery of a α-Glucosidase and HMG-CoA Reductase Dual Inhibitor Improving Obesity and Metabolic Dysfunction in Vivo” (J Med Chem, 2018).
Active and inactive are the calls of the source. The rule behind the calls is not given here.

What was measured:
[1] = Inhibition of rat small intestinal mucosal alpha-glucosidase using p-nitrophenyl-alpha-D-glucopyranoside as substrate after 40 mins by colorimetric method
How it was run: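 Rat small intestinal mucosal α-glucosidase; several compound concentrations, each run three times in parallel; phosphate-buffer control replaces compound, blank replaces enzyme. Absorbance at 405 nm; % inhibition = blank-corrected OD of test versus control; IC50 derived from the concentration gradient.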

[2] = molecular target: T1, 3-hydroxy-3-methylglutaryl-coenzyme A reductase (Sus scrofa, UniProt Q1W675); assay: (§1) Inhibition of pig liver microsomal HMG-CoA reductase by colorimetric method
T1 sequence (Q1W675 whole entry): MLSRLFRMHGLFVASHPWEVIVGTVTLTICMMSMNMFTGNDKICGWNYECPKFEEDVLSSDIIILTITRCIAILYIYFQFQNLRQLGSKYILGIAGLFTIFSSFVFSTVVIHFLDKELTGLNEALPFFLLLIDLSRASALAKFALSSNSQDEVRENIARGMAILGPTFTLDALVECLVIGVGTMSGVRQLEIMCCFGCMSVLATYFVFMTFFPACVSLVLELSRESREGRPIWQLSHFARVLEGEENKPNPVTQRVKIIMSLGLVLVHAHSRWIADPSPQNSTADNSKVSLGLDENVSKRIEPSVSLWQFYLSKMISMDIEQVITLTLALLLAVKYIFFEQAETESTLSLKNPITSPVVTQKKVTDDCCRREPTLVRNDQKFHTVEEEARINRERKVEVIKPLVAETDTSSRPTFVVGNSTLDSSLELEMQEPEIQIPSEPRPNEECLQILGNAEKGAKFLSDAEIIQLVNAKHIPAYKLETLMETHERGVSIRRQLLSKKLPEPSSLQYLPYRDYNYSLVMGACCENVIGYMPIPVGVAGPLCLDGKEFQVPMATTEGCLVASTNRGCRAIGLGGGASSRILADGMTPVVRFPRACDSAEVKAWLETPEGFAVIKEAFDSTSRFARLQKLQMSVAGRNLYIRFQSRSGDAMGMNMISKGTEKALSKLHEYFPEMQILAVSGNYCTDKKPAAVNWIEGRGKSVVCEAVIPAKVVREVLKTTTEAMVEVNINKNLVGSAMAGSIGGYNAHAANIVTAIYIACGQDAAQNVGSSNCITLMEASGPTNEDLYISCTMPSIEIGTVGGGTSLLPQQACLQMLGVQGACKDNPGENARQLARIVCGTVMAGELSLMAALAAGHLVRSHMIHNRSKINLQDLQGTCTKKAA
How it was run: (§2)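 Pig liver microsomal HMG-CoA reductase; compounds tested at several concentrations, each in triplicate; control uses phosphate buffer instead of compound, blank uses buffer instead of enzyme. Absorbance read at 405 nm; % inhibition from blank-corrected OD of test versus control; IC50 fitted from the inhibition-concentration series.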

[3] = molecular target: T2, 3-hydroxy-3-methylglutaryl-coenzyme A reductase (Sus scrofa) (UniProt Q1W675); assay: as §1; how it was run: as §2
T2 sequence (whole entry): T1 sequence (Q1W675 whole entry)

[4] = Inhibition of rat small intestinal mucosal alpha-glucosidase using p-nitrophenyl-alpha-D-glucopyranoside as substrate by HPLC method
How it was run: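 Rat intestinal α-glucosidase; after incubation the product 4-nitrophenol is quantified at once by HPLC (gradient from 20% acetonitrile in water with 0.1‰ TFA to 100% acetonitrile over 10 min). Each concentration run 3 times in parallel; % inhibition from peak areas versus control minus control blank; IC50 from the concentration series.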

Mus musculus [5] = assay: Antiobesity activity in C57BL/6J DIO mouse assessed as reduction in cumulative food intake at 3 mg/kg administered daily via oral gavage for 5 weeks; type: functional, organism-based
How it was run: (§3)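 Male C57BL/6J mice on high-fat diet, n = 8 per group, grouped by blood glucose and body weight. Daily oral gavage at 0.3, 1.0 or 3.0 mg/kg in soybean vehicle for 5 weeks. Vehicle groups were on normal diet and on high-fat diet.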

Mus musculus [6] = assay: Antiobesity activity in C57BL/6J DIO mouse assessed as reduction in weight gain at 3 mg/kg administered daily via oral gavage for 5 weeks relative to vehicle-treated control; type: functional; how it was run: as §3
Mus musculus [7] = assay: Antiobesity activity in C57BL/6J DIO mouse assessed as reduction in LEE index at 3 mg/kg administered daily via oral gavage for 5 weeks; type: functional, organism-based; how it was run: as §3

| Structure (SMILES) | IC50 [1] [µM] | IC50 [2] [µM] | inhibition [3] | IC50 [4] [µM] | Activity (Mus musculus [5]) | Activity (Mus musculus [6]) | Activity (Mus musculus [7]) |
| --- | --- | --- | --- | --- | --- | --- | --- |
| CC(C)c1c(C(=O)Nc2ccccc2)c(-c2ccccc2)c(-c2ccc(F)cc2)n1CC[C@@H](O)C[C@@H](O)CC(=O)O [ATORVASTATIN] |  | 0.93 |  |  |  |  |  |
| COCOc1ccccc1[C@H]1C=C(CC/C=C(\C)CCC=C(C)C)C(=O)O1 | 19.3 | 8.9 | Dose-dependent effect |  |  |  |  |
| C[C@H]1O[C@H](O[C@H]2[C@H](O)[C@@H](O)[C@@H](O[C@H]3[C@H](O)[C@@H](O)C(O)O[C@@H]3CO)O[C@@H]2CO)[C@H](O)[C@@H](O)[C@@H]1N[C@H]1C=C(CO)[C@@H](O)[C@H](O)[C@H]1O (stereo partly drawn) [ACARBOSE] | 1.26 |  |  |  | inactive | inactive | inactive |
| COc1ccc(OC)c([C@H]2C=C(CC/C=C(\C)CCC=C(C)C)C(=O)O2)c1 | 12.1 | 13.2 | Dose-dependent effect |  |  |  |  |
| CC(C)=CCC/C(C)=C/CCC1=C[C@H](c2cc(O)ccc2O)OC1=O | 0.38 |  |  |  |  |  |  |
| CC(C)=CCC/C(C)=C/CCC1=C[C@H](c2cc(F)ccc2F)OC1=O | 1.59 | 25.1 | Dose-dependent effect |  |  |  |  |
| CC(C)=CCC/C(C)=C/CCC1=C[C@H](c2ccccc2)OC1=O | 1.24 | 16.5 | Dose-dependent effect |  |  |  |  |
| CC(C)=CCC/C(C)=C/CCC1=C[C@H](c2cc(F)c(F)c(F)c2)OC1=O | 2.04 | 38.2 | Dose-dependent effect |  |  |  |  |
| CC(C)=CCC/C(C)=C/CCC1=C[C@H](c2ccccc2O)OC1=O | 2.27 | 6.76 | Dose-dependent effect |  |  |  |  |
| CC(C)=CCC/C(C)=C/CCC1=C[C@H](c2ccccc2[N+](=O)[O-])OC1=O | 0.26 | 18.9 | Dose-dependent effect |  |  |  |  |

Further lines, with some results ahead:

| IC50 [1] [µM] | IC50 [2] [µM] | inhibition [3] | IC50 [4] [µM] | Structure (SMILES) | Activity (Mus musculus [5]) | Activity (Mus musculus [6]) | Activity (Mus musculus [7]) |
| --- | --- | --- | --- | --- | --- | --- | --- |
| 0.29 | 18.1 | Dose-dependent effect | 0.23 | CC(C)=CCC/C(C)=C/CCC1=C[C@H](c2ccc(C)cc2)OC1=O |  |  |  |
| 0.17 | 14.2 | Dose-dependent effect | 0.16 | CCc1ccc([C@H]2C=C(CC/C=C(\C)CCC=C(C)C)C(=O)O2)cc1 |  |  |  |
| 5.11 | 7.43 | Dose-dependent effect |  | CC(C)=CCC/C(C)=C/CCC1=C[C@H](c2ccc([N+](=O)[O-])cc2)OC1=O |  |  |  |
| 21.7 | 6.21 | Dose-dependent effect |  | COc1ccc([C@H]2C=C(CC/C=C(\C)CCC=C(C)C)C(=O)O2)cc1 |  |  |  |
| 5.98 | 49.8 | Dose-dependent effect |  | CC(C)=CCC/C(C)=C/CCC1=C[C@H](c2ccc3ccccc3c2)OC1=O |  |  |  |
| 32.8 | 112 | Dose-dependent effect | 28.7 | CC(C)=CCC/C(C)=C/CCC1=C[C@H](c2ccc(C(C)C)cc2)OC1=O |  |  |  |
